# MrgX1 PAM: allosterically activates human MrgX1 receptor signaling. actives 0.63% (n = 310,000). Q96LB2. MrgX1-HEK293, Fluo-4 calcium flux, FDSS; active compounds read high. AID 588675. B-score at 10 µM;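 active = plate-corrected calcium response at least 3 library SD above typical, normal starting fluorescence, not activating the receptor alone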;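 note: compound read alongside a low EC10 to EC30 dose of BAM8-22 agonist; peak minus trough fluorescence over baseline measured at the second addition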
# Target sequence (Q96LB2 whole entry, looked up): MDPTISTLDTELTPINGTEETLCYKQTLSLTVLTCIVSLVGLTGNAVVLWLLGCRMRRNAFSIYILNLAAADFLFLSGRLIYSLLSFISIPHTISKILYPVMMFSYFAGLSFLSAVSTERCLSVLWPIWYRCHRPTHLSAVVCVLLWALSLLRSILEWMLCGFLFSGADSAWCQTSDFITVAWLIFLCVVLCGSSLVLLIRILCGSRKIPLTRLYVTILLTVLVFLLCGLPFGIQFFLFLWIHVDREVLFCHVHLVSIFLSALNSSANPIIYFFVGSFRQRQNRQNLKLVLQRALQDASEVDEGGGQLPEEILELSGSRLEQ
# MrgX1 agonist: agonists of human MrgX1 receptor; AID 588627; actives 0.44% (n = 310,000); MrgX1-HEK293 cells, Fluo-4 calcium fluorescence, agonist mode; active compounds read high; Q96LB2; B-score at 10 µM;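 active = calcium response B-score plate-corrected fluorescence ratio at least 3 library SD, with starting fluorescence B-score inside 5 SD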
#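 Test system: Stable human MrgX1 HEK293 cell line | Schedule: Overnight plating before 1 h dye loading | Read-out basis: Baseline-normalised fluorescence change ratio, B-scored | Detection: Kinetic calcium dye fluorescence, Fluo-4 NW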
# MrgX1 antagonist: antagonists of human MrgX1 receptor | Q96LB2 | MRGX1-HEK293 calcium flux, Fluo-4, BAM8-22 antagonism; active compounds read low | B-score at 10 µM | actives 1.3% (n = 310,000);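 active = calcium-response B-score plate-corrected more than 3 library SD below zero, starting fluorescence within 5 deviations, no agonist response on first addition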;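 note: peak minus trough fluorescence over baseline after final BAM8-22 challenge near maximal dose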
# RGS4 pot: potentiators or activators of RGS4. HEK293 M3R/inducible RGS4, carbachol calcium flux Fluo4; active compounds read low. B-score at 10 µM. actives 0.92% (n = 310,000);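 active = B-score of the integrated calcium signal more than 4 SD below the library mean, with starting fluorescence not abnormally high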;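 note: negative B-score means reduced calcium response which marks RGS4 activation or potentiation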
#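 System: HEK293 FlpIn-TREx cells, stable M3R, doxycycline-inducible RGS4. Timing: overnight RGS4 induction, 30 min dye load 37 °C, 20 min compound RT. Also added: carbachol, ECmax concentration. Measured by: Fluo4 fluorescence kinetic imaging of calcium. Evaluation: integrated calcium ratio converted to B score.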
# RGS4 block: inhibitors of human RGS4. P49798. HEK293 M3R/RGS4 inducible, Fluo-4 calcium flux; active compounds read high; triggered by carbachol at its EC20. B-score at 10 µM. actives 0.45% (n = 310,000). AID 463165;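 active = B-score, a plate-corrected calcium signal, over three deviations above library mean, with baseline fluorescence within five deviations of library mean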;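 note: RGS4 expression induced by doxycycline in cells with stable M3 receptor; B-score is computed from the integrated fluorescence ratio over baseline after carbachol; higher B-score means a larger calcium signal and so more RGS4 inhibition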
# Target sequence (P49798 whole entry, looked up): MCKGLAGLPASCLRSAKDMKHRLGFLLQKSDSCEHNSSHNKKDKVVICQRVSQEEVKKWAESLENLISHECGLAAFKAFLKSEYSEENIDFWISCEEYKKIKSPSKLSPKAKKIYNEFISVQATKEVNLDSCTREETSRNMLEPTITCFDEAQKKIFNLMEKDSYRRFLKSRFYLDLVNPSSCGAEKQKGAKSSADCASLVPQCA
# A number is an active result; - = inactive; . = not tested or not shown. An excerpt weighted towards active compounds, which were near 3.5% of everything screened.
SMILES,MrgX1 PAM,MrgX1 agonist,MrgX1 antagonist,RGS4 pot,RGS4 block
O=C(/C=C/c1cccc([N+](=O)[O-])c1)Nc1ccc(NC(=O)c2cccs2)cc1,-,-,-,-,-
O=C(NC1CCCCC1)c1ccc(CS(=O)Cc2ccc(Cl)cc2)o1 (configuration not stated),-,-,-,-,-
Cc1ccc(-c2nc(=S)c3c(n2Cc2ccco2)CC(C)(C)OC3)cc1,-,-,-6,-,-
Cn1c2ccccc2c2cc(/C=N/NC(=O)c3cc(O)ccc3O)ccc21,-,-,-,-9,-
O=C(COC(=O)Cc1cccc(C(F)(F)F)c1)NC1CCS(=O)(=O)C1 (configuration not stated),-,-,-,-,-
Cc1ccc(C2=CC(C)(c3ccc(C)cc3)Nc3nc(C(F)(F)F)nn32)cc1 (configuration not stated),-,-,-,-7,-
CCN(CC)c1ccc(C=C2C(=O)OC(C)(C(C)(C)C)OC2=O)cc1 (configuration not stated),-,56,-,-,-
Cn1c(=O)c(NCCO)c2c3c(cccc31)C(=O)c1ccccc1-2,-,-,-,-12,-
CC(SC#N)C(=O)C12CC3CC(CC(C3)C1)C2 (configuration not stated),-,-,-5.1,-,-
CCCCn1c(N)c(N(CC(C)C)C(=O)c2ccc(OCC3CCCO3)cc2)c(=O)[nH]c1=O (configuration not stated),-,-,-6.2,-,-
Cn1c(=O)c2c(ncn2CC(=O)N/N=C/C=C/c2ccco2)n(C)c1=O,18,-,-,-,-
COc1ccc(Nc2nc(-c3ccc4c(c3)NC(=O)CO4)cs2)cc1,-,-,-,-,-
COc1cc(/C=C/C(=O)NCCc2ccc(S(N)(=O)=O)cc2)ccc1OCC#N,12,-,-,-,-
COc1cc(OC)c(C(=O)Nc2ccc(C(=O)c3ccccc3)cc2)cc1OC,-,-,-,-7.2,-
O=C(NNC(=O)c1ccccc1Cl)c1cc2cc(OC(F)(F)F)ccc2[nH]1,7.5,-,-,-,-
C/C(=N\N(Cc1ccccc1)c1ccccc1)c1ccncc1,-,-,-,-9.2,-
Cn1cc([N+](=O)[O-])c(C(=O)n2cccn2)n1,-,-,-,-,-
CCN(CC)c1ccc(NC(=O)CNCc2ccccc2Cl)c(C)c1,-,-,-,-,-
O=C1C(Cl)=C(N2CCCCCC2)C(=O)N1c1ccccc1,-,-,-,-7.41,-
Cc1ccc2cc(CN(CCc3ccccc3)C(=S)NCCCN(C)C)c(=O)[nH]c2c1,6.6,-,-,-,-
COc1cc(C(=O)Nc2nnc(C(F)(F)F)s2)c([N+](=O)[O-])cc1OC,-,-,-6.4,-,-
COc1cc(C=C2C(=O)c3ccccc3C2=O)ccc1O,-,-,-,-,-
CN(C)c1ccc(C(C(=O)NC2CCCCC2)N(Cc2ccco2)C(=O)c2snc(C(N)=O)c2N)cc1 (configuration not stated),-,-,-,-,-
COc1ccc(-c2csc(NC(=S)NC(=O)c3cccs3)n2)cc1OC,.,.,.,-7.3,-
COc1ccc(N2CC(O)=C(c3nc(-c4ccc(F)cc4)cs3)C2=N)cc1Cl,-,-,-,-,-
SMILES,MrgX1 PAM,MrgX1 agonist,MrgX1 antagonist,RGS4 pot,RGS4 block
O=C(c1nn(Cc2ccccc2)c(=O)c2ccccc12)N1CCc2ccccc2C1,-,-,-,-8.5,-
O=C(c1ccc(OC2CCN(CCCc3ccccc3)CC2)cc1)N1CCCC1,-,-,-,-7.4,-
C=CCOc1ccc(C2OC34CCCCC3C(C#N)(C#N)C2(C#N)C(=N)O4)cc1 (configuration not stated),-,27.5,-,-,-
COc1cccc(/C=C/C(=O)c2cccc([N+](=O)[O-])c2)c1,-,38,-,-,-
CC(C)O/C(=N\S(=O)(=O)c1ccc(Cl)cc1)c1ccccc1,-,-,-,-7.1,-
Cc1ccc(Nc2nnc(SCC(=O)NC(Cc3c[nH]c4ccccc34)C(=O)O)s2)cc1 (configuration not stated),-,-,-,-,-
COCc1cc(=O)[nH]c2c1c(-c1ccccc1)nn2C,-,-,-,-,-
O=C(C1CCC(CNc2c(N3CCCCC3)c(=O)c2=O)CC1)N1CCN(c2ccccn2)CC1 (configuration not stated),-,-,-,-,-
O=C(NCCc1ccc(Cl)cc1)c1ccc(CS(=O)Cc2ccccc2Cl)o1 (configuration not stated),-,-,-,-8.4,-
O=S(Cc1cc(Oc2ccccc2)nc(-c2ccccc2)n1)c1ccccc1 (configuration not stated),-,-,-,-,-
Cc1ccc(C2/C(=C(/O)c3ccc4c(c3)CC(C)O4)C(=O)C(=O)N2CCCn2ccnc2)cc1 (configuration not stated),-,-,-,-,-
N=C1/C(=C\c2ccc(OC(=O)c3ccco3)cc2)C(=O)N=C2SC(N3CCCCC3)=NN12,-,-,-,-,-
Cc1cc(N/N=C/c2c(O)ccc3ccccc23)nc(-c2ccccc2O)n1,-,-,-,-8,-
O=C(CCN1CCCCC1)c1ccccc1,-,-,-,-,-
Cc1ccc(NCc2ccccc2O)cc1,-,-,-,-,-
N#C/C(=C\C=C\c1ccccc1[N+](=O)[O-])C(=O)NC1CCCCC1,14,-,-,-,-
N#CC1=C(N)Nc2nc3ccccc3n2C1c1ccc(Cl)cc1 (configuration not stated),-,-,-,-,-
COc1cccc(C2=CC(c3ccc(OC)c(OC)c3OC)n3nnnc3N2)c1 (configuration not stated),-,-,-,-,-
C=CCNC(=S)NNC(=O)c1ccccc1,-,-,-,-,-
COc1cccc(OC)c1C(=O)Nc1ccccc1N1CCCC1,-,-,-,-,-
CCOC(=O)Nc1ccc2c(c1)N(C(=O)CCN(CC)CC)c1ccccc1S2=O (configuration not stated),-,30.4,-,-,-
COC(=O)c1ccc2c(c1)C(C)(C)C(/C=C/c1ccc(OC)c(OC)c1OC)=[N+]2C,-,-,-6.5,-,-
NS(=O)(=O)c1ccc(N/N=C/c2ccccc2Br)cc1,6.8,-,-,-,-
Cc1ccc(/C=C2\CCC3=C2OC(N)=C(C#N)C3c2ccc(C)cc2)cc1 (configuration not stated),-,73,-,-,-
Oc1ccc(-c2csc(-c3cccnc3)n2)cc1O,-,-,-,-,-
COc1ccc(C(=O)N(C)C2CCN(C)CC2)cc1S(=O)(=O)Nc1cc(Cl)ccc1Cl,-,-,-,-,-
CC(C)C(=O)O/N=C(\N)c1ccc(Oc2ccc(Cl)cc2)c([N+](=O)[O-])c1,-,-,-,-8.6,-

# High-throughput results (PubChem)
